Reference: PubChem BioAssay
Records with an inconclusive call do not appear.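 The calls were made as follows, unless noted: active = cell viability at or below a set limit in both duplicate runs, the limit being the all-compound median minus 4 SD (cut at about 23% in these data, passing the limit was not always enough); inconclusive = no clear call, values can overlap the other calls; inactive = the rest.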

Columns and labels:
[1] = S. cerevisiae growth inhibition in permissive medium (OD615), pilot counter-assay for S. cerevisiae lifespan shortening project, permissive growth control (AID 705;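 active = growth inhibition above 25% in both replicates, a cutoff set 3 SD above the mean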); details: OD615, 24 h, at 10 µM, active compounds read high
Procedure, shortened: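 System: Engineered DeaD yeast | Buffer or medium: SC raffinose/galactose permissive medium | Incubation: Cells pre-grown 4 h, then 24 h compound exposure, 30 °C humidified | Measured by: Absorbance (optical density) at 615 nm | Read-out: Reduction in yeast growth (OD615)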

[2] = S. cerevisiae growth inhibition in restrictive medium, OD615, pilot screen, restrictive growth control, yeast lifespan reduction project (AID 706;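 active = growth inhibition above a set limit, 3 SD over mean compound inhibition, in both replicates, cut at about 43% in these data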;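 also: modified DeaD lifespan yeast strain shifted to restrictive glucose medium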); details: OD615, 48 h, at 10 µM, active compounds read high
Procedure, shortened: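 Material: modified S. cerevisiae; Medium: glucose-based CSMM-D restrictive medium; Compound dosing: one concentration, 10 µM final, 0.25% DMSO; Incubation: 48 h compound exposure at 30 °C; Measured by: OD615.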

[3] = doxorubicin toxicity protection in MRP-1 cells – H69AR cells, CellTiter-Glo, duplicate, MRP-1 activator project, pilot screen (AID 807;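 active = viability increase at or above a cutoff of the median across tested compounds plus 3 SD, cut at about 8.5% in these data, passing the limit was not always enough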;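 also: compound pretreatment 18-22 h then 72 h combined with doxorubicin; 0% = doxorubicin alone and 100% = vehicle without doxorubicin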); details: H69AR viability with doxorubicin, CellTiter-Glo luminescence; at 10 µM; active compounds read high
[4] = viability of HCT116 without oncogenic beta-catenin – human colon tumor cells, pilot screen (AID 823); details: HCT116 beta-catenin knockout viability, CellTiter-Glo, 60 h; at 10 µM; active compounds read low;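 also: 0% = wells killed by 20 µM Hyamine and 100% = untreated DMSO cell wells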
[5] = viability of PTEN-null HCT116 cells – cell-based, HCT116 clonal line, CellTiter-Glo, pilot screen (AID 824;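 active = viability at or below 27.92% in each of two runs, the all-compound median minus 4 SD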;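 also: 0% = 20 µM Hyamine control and 100% = vehicle cell control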); details: HCT116 PTEN-deleted viability, 60 h, at 10 µM, active compounds read low
[6] = RAM pathway blockade in budding yeast – dse1pr::URA3 reporter, 5-FOA selection, pilot screen (AID 869;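 active = inhibition over a set limit, the all-compound mean plus 3 SD, in both replicate runs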;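 also: 0% = DMSO wells with no growth and 100% = 10 µM 1-NA-PP1 with full growth; RAM network block rescues cells from 5-FOA so hits raise OD615 growth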); details: S. cerevisiae dse1pr::URA3 5-FOA growth, OD615, 2 d; at 10 µM; active compounds read high; strain carries analog-sensitive mutant Cbk1 kinase
[7] = RAM signaling pathway blockade in yeast – S. cerevisiae, Pdr1DBD-CYC8 efflux-inhibited sensitized strain, primary screen (AID 1298;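 active = RAM network inhibition above 8.4% in each of two replicates, 3 SD over the compound average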;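 also: 0% = DMSO untreated cells without growth and 100% = 10 µM 1-NA-PP1 full growth; higher means more yeast growth rescued from 5-FOA killing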); details: S. cerevisiae cbk1-as DSE1-URA3 strain, 5-FOA growth OD615, 2 d; at 50 µM; active compounds read high

Cc1cc(Nc2ccc(Br)c(C)c2)n2nc(C)nc2n1
inactive: growth inhibition [1] -8.54% | growth inhibition [2] 4.61% | viability increase [3] -6.94% | viability [4] 80.9% | viability [5] 84.9% | inhibition [6] 0.65% | RAM network inhibition [7] 6.84%

c1ccc2c(c1)CCN(c1nc3ccccc3n3cnnc13)C2
inactive: growth inhibition [1] -1.93% | growth inhibition [2] 10.2% | viability increase [3] -8.63% | viability [4] 65.1% | viability [5] 68.9% | inhibition [6] 0.5% | RAM network inhibition [7] -0.31%

CCOc1ccc(C2CC(c3ccc(F)cc3)n3ncnc3N2)cc1 (stereo not drawn)
inactive: growth inhibition [1] 4.61% | growth inhibition [2] -1.42% | viability increase [3] -0.13% | viability [4] 100% | viability [5] 91.1% | inhibition [6] 2.65% | RAM network inhibition [7] -0.36%

Cc1ccc(C(=O)N(Cc2nc(-c3ccc(C)cc3)no2)C(C)C)cc1
inactive: growth inhibition [1] -14.3% | growth inhibition [2] -18.5% | viability increase [3] 0.77% | viability [4] 100% | viability [5] 94.5% | inhibition [6] 1.33% | RAM network inhibition [7] 5.26%

CC(C)Sc1oc(-c2ccco2)nc1S(=O)(=O)c1ccc(F)cc1
inactive: growth inhibition [1] -5.61% | growth inhibition [2] -0.07% | viability increase [3] -2.29% | viability [4] 94% | viability [5] 89.8% | inhibition [6] 1.54% | RAM network inhibition [7] 6.36%

COc1c(C)cccc1C(=O)Nc1cc(-c2nn3c(C)nnc3s2)ccc1C
inactive: growth inhibition [1] 13.5% | growth inhibition [2] 37% | viability increase [3] -5.61% | viability [4] 73.9% | viability [5] 64.2% | inhibition [6] 2.07% | RAM network inhibition [7] 7.01%

COc1ccc(CC(NC(=O)c2ccccc2)C(=O)NCC(=O)O)cc1 (stereo not drawn)
inactive: growth inhibition [1] -3.04% | growth inhibition [2] -2.91% | viability increase [3] -0.14% | viability [4] 95.2% | viability [5] 101% | inhibition [6] 1.44% | RAM network inhibition [7] -0.37%

Cc1cccc(-n2ncc3c(N4CCOCC4)ncnc32)c1
inactive: growth inhibition [1] 6.08% | growth inhibition [2] 17.2% | viability increase [3] -0.68% | viability [4] 101% | viability [5] 90.5% | inhibition [6] 1.59% | RAM network inhibition [7] 0.06%

COc1ccc(-c2nnnn2C)cc1S(=O)(=O)NCCc1ccccc1
inactive: growth inhibition [1] -8.48% | growth inhibition [2] 2.52% | viability increase [3] 0.12% | viability [4] 97.5% | viability [5] 104% | inhibition [6] 1% | RAM network inhibition [7] 3.03%

Cn1c(=O)c2c(nc(-n3ccnc3)n2Cc2ccc(Cl)cc2Cl)n(C)c1=O
inactive: growth inhibition [1] -10.2% | growth inhibition [2] -2.64% | viability increase [3] -4.31% | viability [4] 89.2% | viability [5] 80.4% | inhibition [6] 1.17% | RAM network inhibition [7] 5.62%

c1ccc(CNn2c(N3CCOCC3)nc3ccccc32)cc1
inactive: growth inhibition [1] -14.9% | growth inhibition [2] -10.9% | viability increase [3] -3.02% | viability [4] 93% | viability [5] 93.2% | inhibition [6] 0.5% | RAM network inhibition [7] 4.26%

CCOC(=O)N1CCC(NC(=O)c2ccc(CS(=O)(=O)c3ccccc3C)o2)CC1
inactive: growth inhibition [1] -9.38% | growth inhibition [2] -19.7% | viability increase [3] -0.86% | viability [4] 106% | viability [5] 98.5% | inhibition [6] -0.185% | RAM network inhibition [7] 7.2%

CCCC(=O)NC(C)c1nc2ccccc2n1C (stereo not drawn)
inactive: growth inhibition [1] -18.7% | growth inhibition [2] -2.34% | viability increase [3] 2.12% | viability [4] 101% | viability [5] 102% | inhibition [6] 1.45% | RAM network inhibition [7] 1.79%

O=C(COc1ccccc1Br)NCc1ccco1
inactive: growth inhibition [1] 2.92% | growth inhibition [2] 8.48% | viability increase [3] -3.54% | viability [4] 97% | viability [5] 102% | inhibition [6] 1.51% | RAM network inhibition [7] 3.3%

COc1ccc(Cl)cc1N(CC(=O)Nc1ccc2c(c1)OCO2)S(C)(=O)=O
inactive: growth inhibition [1] -15.1% | growth inhibition [2] -11.7% | viability increase [3] -3.17% | viability [4] 92.6% | viability [5] 89.4% | inhibition [6] 0.79% | RAM network inhibition [7] 2.18%

CCC(C)NC(=O)c1cnc2n(c1=O)CCS2 (stereo not drawn)
inactive: growth inhibition [1] 0.08% | growth inhibition [2] -1.8% | viability increase [3] 1.88% | viability [4] 103% | viability [5] 103% | inhibition [6] 1.18% | RAM network inhibition [7] 1.25%

CN(CCc1ccccn1)C(=O)Nc1ccc(F)cc1
inactive: growth inhibition [1] -7.65% | growth inhibition [2] -14.7% | viability increase [3] -1.63% | viability [4] 108% | viability [5] 98% | inhibition [6] 0.71% | RAM network inhibition [7] 5.39%

C=CCNc1oc(COc2ccc(C)cc2)nc1C#N
inactive: growth inhibition [1] -7.16% | growth inhibition [2] 1.92% | viability increase [3] 4.36% | viability [4] 99.1% | viability [5] 97.3% | inhibition [6] 1.18% | RAM network inhibition [7] -0.52%

CCOC(=O)N1CCN(C(=O)CN(c2cc(C(F)(F)F)ccc2Cl)S(C)(=O)=O)CC1
inactive: growth inhibition [1] 0.24% | growth inhibition [2] 9.28% | viability increase [3] -1.79% | viability [4] 103% | viability [5] 99% | inhibition [6] -0.91% | RAM network inhibition [7] -0.25%
